Experimental data from different studies.
Target: Mitogen-activated protein kinase kinase kinase 6 (MAP3K6, Homo sapiens, UniProt O95382)
Sequence (O95382 1-1288, as in one of the studies): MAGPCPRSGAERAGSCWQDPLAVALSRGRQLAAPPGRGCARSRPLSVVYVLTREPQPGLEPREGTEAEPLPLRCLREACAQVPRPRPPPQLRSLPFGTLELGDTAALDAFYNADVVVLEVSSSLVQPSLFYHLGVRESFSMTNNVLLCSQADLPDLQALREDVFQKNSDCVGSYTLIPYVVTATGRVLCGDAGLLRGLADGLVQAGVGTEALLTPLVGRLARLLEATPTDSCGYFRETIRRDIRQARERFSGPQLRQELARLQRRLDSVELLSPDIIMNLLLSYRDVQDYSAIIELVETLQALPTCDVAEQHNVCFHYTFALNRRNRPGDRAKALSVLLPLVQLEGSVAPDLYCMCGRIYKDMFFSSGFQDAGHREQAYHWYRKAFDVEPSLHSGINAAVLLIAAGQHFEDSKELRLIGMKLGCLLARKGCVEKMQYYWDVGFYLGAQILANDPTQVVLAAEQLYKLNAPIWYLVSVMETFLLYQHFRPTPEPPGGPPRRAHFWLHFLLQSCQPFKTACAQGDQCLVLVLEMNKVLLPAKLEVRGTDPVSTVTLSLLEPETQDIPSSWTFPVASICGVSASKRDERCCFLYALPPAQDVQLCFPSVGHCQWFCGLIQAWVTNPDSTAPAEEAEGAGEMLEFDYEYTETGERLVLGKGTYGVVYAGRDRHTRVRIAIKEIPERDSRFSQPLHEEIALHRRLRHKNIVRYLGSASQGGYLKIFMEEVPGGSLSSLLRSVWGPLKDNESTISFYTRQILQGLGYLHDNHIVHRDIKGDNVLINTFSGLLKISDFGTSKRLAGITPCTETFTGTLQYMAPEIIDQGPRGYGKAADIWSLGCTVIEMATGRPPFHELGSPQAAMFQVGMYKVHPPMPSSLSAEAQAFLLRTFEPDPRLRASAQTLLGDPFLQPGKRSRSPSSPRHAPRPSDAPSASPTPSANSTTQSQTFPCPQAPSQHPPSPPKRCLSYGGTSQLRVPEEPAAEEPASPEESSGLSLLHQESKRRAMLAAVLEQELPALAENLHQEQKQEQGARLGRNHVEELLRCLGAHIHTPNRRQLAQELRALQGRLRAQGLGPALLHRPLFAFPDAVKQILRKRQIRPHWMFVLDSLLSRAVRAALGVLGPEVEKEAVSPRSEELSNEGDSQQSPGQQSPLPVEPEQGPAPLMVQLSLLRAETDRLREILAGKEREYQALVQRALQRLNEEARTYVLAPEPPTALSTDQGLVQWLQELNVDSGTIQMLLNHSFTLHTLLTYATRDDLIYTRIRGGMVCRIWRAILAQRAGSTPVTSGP

SMILES | assay | conditions | remaining binding [%]
Nc1ncc2c(n1)-c1c([nH]c3ccc(C#CC4CC4)cc13)CCCC2 | binding, competition with immobilised ligand | 1 µM | 98
CCN1CCN(Cc2ccc(C(=O)Nc3ccc(C)c(Oc4ccc5c(c4)CC(=O)N5)c3)cc2C(F)(F)F)CC1 | binding, competition with immobilised ligand | 1 µM | 100
N#CC1(c2ccccn2)CCN(Cc2cc(C(=O)N3CCCC3)c(=O)n3ccccc23)CC1 | cell-free assay, competition with immobilised ligand | 1 µM | 100
CNC(=O)[C@@H]1CC[C@@H](n2c(-c3ccc4cnccc4c3)nc3ccc(C(=O)NCc4cccc(C(N)=O)c4)cc32)C1 | binding, competition with immobilised ligand | 1 µM | 100
F[C@@H]1CCN(c2nccc(-c3cnn4ncccc34)n2)C1 | binding | 1 µM | 76
O=C(NCCCN1CCOCC1)c1ccc(Nc2ncc(Cl)c(-c3ccc(Cl)s3)n2)cc1 | binding, competition with immobilised ligand | 1 µM | 83
COc1cnc(Nc2cccc(S(N)(=O)=O)c2)nc1N1CCN(c2ccccc2)CC1 | binding, competition with immobilised ligand | 1 µM | 93
CSc1cccnc1N1CCN(Cc2nc3ccccc3[nH]2)CC1 | cell-free assay, competition with immobilised ligand | 1 µM | 92
C[C@@H]1CCN(c2nccc(-c3cnn4ncccc34)n2)C1 | binding | 1 µM | 55
CCOCCn1cc(C(=O)Nc2ccc(-n3nc(-c4cccnc4)cc3C(F)(F)F)cn2)ccc1=O | cell-free assay, competition with immobilised ligand | 1 µM | 86
O=C(Nc1c[nH]nc1C(=O)NC1CCNCC1)c1cc(F)cc(F)c1 | binding, competition with immobilised ligand | 1 µM | 84
CCS(=O)(=O)c1cc2cc(C[C@@](O)(CC(C)(C)c3ccc(F)cc3C(N)=O)C(F)(F)F)[nH]c2cn1 | cell-free assay, competition with immobilised ligand | 1 µM | 100
c1cnn2ncc(-c3ccnc(N4CCC45COC5)n3)c2c1 | binding | 1 µM | 61
CN([C@@H]1CCc2c(CC(=O)O)c3cc(S(C)(=O)=O)ccc3n2C1)S(=O)(=O)c1ccc(F)cc1 | cell-free assay, competition with immobilised ligand | 1 µM | 89
CN(c1nccc(-c2cnn3ncccc23)n1)C1CC1 | binding | 1 µM | 100
O=C(NCCCN1CCOCC1)c1ccc(Nc2nccc(-c3cc4ccccc4s3)n2)cc1 | binding, competition with immobilised ligand | 1 µM | 98
CN(C)c1nccc(-c2cnn3ncccc23)n1 | binding | 1 µM | 74
CCCOc1ccc([C@@H]2[C@@H](C(=O)O)[C@H](c3ccc4c(c3)OCO4)CN2CC(=O)Nc2c(CC)cccc2CC)cc1 | cell-free assay, competition with immobilised ligand | 1 µM | 77
N[C@@H]1CCN(c2nccc(-c3cnn4ncccc34)n2)C1 | binding | 1 µM | 57
O=C(c1ccc(Nc2ncc(Cl)c(-c3ccc(Cl)s3)n2)cc1)N1CCC(N2CCCC2)CC1 | binding, competition with immobilised ligand | 1 µM | 66
CN(C)c1nccc(-c2cnc3ncccn23)n1 | binding | 1 µM | 67
c1cncc(-c2cccc(Nc3nccc(NC4CCCCC4)n3)c2)c1 | binding, competition with immobilised ligand | 10 µM | 100
